In the library only some 2.3% were active in any assay of this set; here they are far more common.
TROY NFkB inh = blocks TROY-dependent signaling in reporter cells; Q293 LMP1-TROYcd NF-kB luciferase reporter, 4 h; inhibition, % at 10 µM; 360,000 tested, 0.98% active;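 active means compounds whose plate-normalised and pattern-corrected inhibition of the luciferase reporter signal at the single screening dose is 50% or more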
TWEAK-Fn14 inh = inhibitors of TWEAK-Fn14 interaction signaling; TWEAK-stimulated Fn14 reporter cells, luciferase luminescence, 8 h; inhibition, % at 10 µM; 360,000 tested, 2% active; AID 1159606; in the data active means inhibition above about 50%
EWS-Fli inh = blocks EWS/Fli oncoprotein-driven transcription. A673 NR0B1-luciferase reporter, viability-normalised. inhibition, % at 12.6 µM. 350,000 tested, 0.67% active. AID 651661;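 active means mean inhibition of at least 50% after viability correction, with every replicate also passing that limit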;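 further: firefly luciferase signal divided by Alamar Blue viability fluorescence both relative to DMSO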
FN deposit inh = fibronectin deposition inhibition | AH1F fibroblasts, Alexa488-fibronectin deposition fluorescence, overnight | inhibition, % at 12.6 µM | 350,000 tested, 0.086% active | AID 743247;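 active means mean inhibition across replicates of 30% or more, regardless of how many single replicates reach that level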;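 further: positive control wells lacked labelled fibronectin entirely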
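test system = AH1F fibroblasts assembling fluorescent fibronectin matrix | quantity = 10000 AH1F cells per well | buffer or medium = DMEM plus 2% serum, read in PBS | doses = single dose, pinned | incubation = 1 h cell attachment, overnight exposure to compound and label | detection = fluorescence at 485 nm excitation, 525 nm emission | read-out basis = inhibition from reduced deposited-fibronectin fluorescence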
LGR2 inh = blocks bursicon-induced cAMP signaling via Drosophila LGR2; inhibition, % at 9.99 µM; HEK293 LGR2, CRE-luciferase, bursicon-stimulated, 4 h; 380,000 tested, 0.35% active;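 active means drop in luminescence signal, shown as inhibition above about 50% in the replicate tests, limit read from the data, passing the limit was not always enough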;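 further: agonist challenge used bursicon conditioned medium at about half maximal strength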
XiGFP reactiv = activators of X-chromosome reactivation in mouse fibroblasts | activation, % at 7.58 µM | XiGFP mouse fibroblasts, % GFP-positive cells imaging, 3 d; cells co-treated with 5-aza-dC sensitizer; scaled so ellipticine positive control = 100% | 360,000 tested, 0.055% active;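 active means mean normalized replicate activation at least 10% and every replicate at or above 10%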;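 further: 0% = median of on-plate neutral control wells and 100% = ellipticine 6 µM median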
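Assay system: SV40-immortalized XiGFP fibroblast cells, line 68-5-11; buffer or medium: DMEM plus 5-aza-dC sensitizer; compound: one concentration, pinned; timing: compounds 3 days, fix/stain 15 min at room temperature; benchmarks: positive control ellipticine, 6 µM final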
* hit, by the source's call; ? = inconclusive; . = no result given.

SMILES	TROY NFkB inh	TWEAK-Fn14 inh	EWS-Fli inh	FN deposit inh	LGR2 inh	XiGFP reactiv
CC(C)Cn1c(N)c(C(=O)NCC2CCCO2)c2nc3ccccc3nc21 (stereo unspecified)	51*	6	.	.	.	.
CCCc1cn(CC[C@@H]2CC[C@H](NS(=O)(=O)c3ccccc3Cl)[C@@H](CO)O2)nn1	.	.	-3	23	-2	0
Cc1ccc2[nH]c(C)c(/C=N/Nc3nc4ccccc4s3)c2c1	39	60*	.	2	.	.
COCC(=O)Nc1ccc2c(c1)OC[C@H](C)N(Cc1ccccc1F)C[C@@H](C)[C@H](OC)CN(C)C2=O	.	.	-6	-1	-19	0
Cc1noc(C)c1S(=O)(=O)N(C)C[C@H]1OCCCC[C@@H](C)Oc2ccc(NS(C)(=O)=O)cc2C(=O)N([C@@H](C)CO)C[C@H]1C	.	.	-11	.	12	0
COc1ccc2c3c([nH]c2c1)[C@@H](CO)N(C(=O)Cc1ccccc1)CC31CCN(C(=O)Nc2ccccc2F)CC1	.	.	1	.	-14	0
CC1=C(C(=O)Nc2ccccc2)C(c2ccncc2)C(C#N)=C(SCC(=O)NC2CC2)N1 (stereo unspecified)	.	94*	.	.	.	.
CC1(C)CC2CC(C)(CN2C(=O)c2cc(-c3ccc(O)cc3)on2)C1 (stereo unspecified)	62*	-35	12	-6	12	0
O=[N+]([O-])c1cc(Cc2ccccc2)cc(C=Nc2ccc(N3CCOCC3)cc2)c1O	29	8	.	.	.	.
CN1Cc2c(N3CCOCC3)nc(SCc3ccccc3)c(C#N)c2CC1(C)C	4	5	.	12	.	.
CC(=O)Nc1ccc2c(c1)OCCOCCOc1cc(NC(C)=O)ccc1OCCOCCOCCO2	.	.	7	.	-3	.
O=C(C[C@@H]1CC[C@H]2[C@@H](COC[C@H](O)CN2C(=O)c2ccc(F)cc2)O1)Nc1ccc(-c2ccccc2)cc1	.	.	-1	2	2	3
CC1Cc2cc(-c3csc(NC(=O)Cc4ccccc4)n3)ccc2N1S(C)(=O)=O (stereo unspecified)	60*	92*	-28	.	32	.
CCC(=O)N1CCC2(CC1)CN(Cc1nccs1)[C@@H](CO)c1c2c2ccc(OC)cc2n1C	.	.	-3	.	-7	0
CCCSc1nsc(NC(=O)CC)n1	-32	10	-87	5	-79	0
COc1cc2cc(C(=O)Nc3ccc4c(c3)OCCO4)[nH]c2cc1OC	77*	93*	.	-4	23	0
COc1cc([N+](=O)[O-])ccc1-c1ccc(/C=C2\C(=O)ON=C2c2ccccc2)o1	-2	68*	38	9	-3	0
C[C@@H]1CN([C@H](C)CO)C(=O)Cc2cc(NC(=O)c3ccncc3)ccc2O[C@H]1CN(C)S(=O)(=O)c1ccc(Cl)cc1	.	.	0	.	-5	0
COCC(=O)Nc1ccc2c(c1)C(=O)N(C)[C@H]1CC[C@@H](CC(=O)Nc3ccccc3)O[C@H]1CO2	.	.	7	-30	3	0
O=C(CN1CCN(S(=O)(=O)c2ccccc2)CC1)NC(=O)NCc1ccccc1	-5	-7	.	.	.	.
O=C(CSc1nc2nc(-c3cccs3)cc(C(F)(F)F)c2c(=O)[nH]1)Nc1c(F)c(F)c(F)c(F)c1F	57*	66*	12	3	-8	0
Cc1ccc(C(=O)NN=CC(=O)c2ccccc2)c(C)c1	52*	65*	-8	2	70*	0
CC1(C)CC(NC(=O)COc2ccccc2Cl)CC(C)(C)N1	75*	78*	-9	3	-2	0
O=C(N/N=C1\CCc2ccccc21)c1ccccc1Cl	-35	-12	-69	-9	-30	0
COc1ccc(S(=O)(=O)N[C@@H]2CC[C@H](CCn3cc(C(C)C)nn3)O[C@H]2CO)cc1	.	.	-11	1	0	-1
SMILES	TROY NFkB inh	TWEAK-Fn14 inh	EWS-Fli inh	FN deposit inh	LGR2 inh	XiGFP reactiv
O=C(Nc1ccc2oc(-c3ccccc3)nc2c1)c1ccc2c(c1)OCCO2	58*	36	.	0	.	.
CC(=O)c1ccc2c(c1)OCCOCCOCCOCCOCCO2	-3	87*	4	-15	9	?
O=C1CCCN1Cc1ncnn1-c1ccccc1	.	65*	.	.	.	.
Cc1ccc(NC(=O)N2CCCc3ccccc32)cc1C	65*	26	.	.	-20	0
O=[N+]([O-])c1nn(-c2ccc3c(c2)OCCO3)n(O)c1=Nc1ccc(Cl)cc1	88*	100*	16	.	34	.
CCC(=O)Nc1cccc(-c2cc3ccccc3oc2=O)c1	63*	60*	-10	-9	-51	0
CCOC(=O)c1ccc(NC(=S)Nc2ccc(C)cc2)cc1	-61	1	-3	7	.	0
CC1CCC(=C(C#N)c2nc(-c3cc4ccccc4oc3=O)cs2)CC1 (stereo unspecified)	47	54*	.	.	.	.
COC(=O)C[C@@H]1C[C@@H]2c3cc(NS(C)(=O)=O)ccc3O[C@@H]2[C@@H](CO)O1	.	.	-2	.	-7	0
CC(=O)c1c(C)[nH]c(C(=O)Nc2nc(-c3ccc(-c4ccccc4)cc3)cs2)c1C	19	98*	2	-2	91*	0
CCOc1ccc(-c2nnc(-c3ccc(OC)cc3)o2)cc1	-67	-33	.	.	.	.
C[C@H](CO)N1C[C@H](C)[C@H](CN(C)C(=O)C2CC2)Oc2cc(-c3ccc(C(=O)N(C)C)cc3)ccc2S1(=O)=O	.	.	-9	.	-4	-1
CCC(=O)Nc1ccc2c(c1)C(=O)N(C)C[C@H](OC)[C@@H](C)CN(C(=O)COC)[C@@H](C)CO2	.	.	3	-3	3	0
Cc1ccc(Cn2c(N)c(S(=O)(=O)c3cccs3)c3nc4ccccc4nc32)cc1	63*	46	.	-6	.	.
Cc1cc(C)n(-c2ccc(C(=O)Nc3ccc(C)c(S(=O)(=O)N(C)C)c3)cc2)n1	20	53*	.	3	11	0
Cc1ccc(NC(=O)c2ccc3c(c2)OCCO3)cc1	26	68*	.	.	.	.
CCC(=O)Nc1cc2nn(-c3ccc(C)cc3)nc2cc1C	90*	93*	77*	0	40	0
COc1cccc(/C=N/Nc2ncnc(Cl)c2N)c1O	61*	-5	5	4	.	3
Cc1ccc2nc(NCCc3ccc(Cl)cc3)c3nncn3c2c1	-1	-26	-4	3	8	0
C[C@@H]1CN([C@H](C)CO)S(=O)(=O)c2ccc(C3=CCCC3)cc2O[C@H]1CN(C)Cc1ccncc1	.	.	5	-3	3	-1
COc1cccc(Nc2nc(NCC3CCCO3)c3ccccc3n2)c1 (stereo unspecified)	43	88*	.	.	.	.
C[C@@H]1CCCCO[C@@H](CN(C)Cc2ccc(C(F)(F)F)cc2)[C@@H](C)CN([C@@H](C)CO)C(=O)c2cc(NC(=O)Nc3ccc4c(c3)OCO4)ccc2O1	.	.	-19	.	16	0
COc1ccc(COc2cc(-c3cccc(OC)c3)nc3ccc(NC(=O)c4ccc(Cl)cc4)cc23)cc1	7	-60	57*	16	3	0

Screening data from PubChem.
